Source: PubChem
Furin inhibitor: inhibitors of human furin; purified furin, fluorogenic substrate cleavage; inhibition, % at 20 µM or 30 µM; 220,000 compounds, 0.061% hits; AID 463115; in the data active means inhibition above about 25%
NPY Y2 blocker: NPY-Y2 (human) receptor antagonism | AID 793 | inhibition, % at 2.7 µM | NPY-Y2 expressing cells, antagonist mode | P49146 | 140,000 compounds, 0.99% hits; in the data active means inhibition above about 17%;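 further: 0% = vehicle with agonist challenge and 100% = reference antagonist with challenge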
Target sequence (P49146 whole entry, looked up): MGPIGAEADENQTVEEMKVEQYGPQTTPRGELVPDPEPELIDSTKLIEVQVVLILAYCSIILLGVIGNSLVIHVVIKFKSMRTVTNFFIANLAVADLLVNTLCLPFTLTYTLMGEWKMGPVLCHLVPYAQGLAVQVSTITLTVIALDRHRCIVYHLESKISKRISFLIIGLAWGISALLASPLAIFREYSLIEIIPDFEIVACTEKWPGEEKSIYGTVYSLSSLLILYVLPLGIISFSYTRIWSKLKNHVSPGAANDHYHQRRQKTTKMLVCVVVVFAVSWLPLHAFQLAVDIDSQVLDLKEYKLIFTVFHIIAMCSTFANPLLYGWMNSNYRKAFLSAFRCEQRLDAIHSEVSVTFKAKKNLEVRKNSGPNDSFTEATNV
Cl transport mod: KCC2 (human) Cl- transport modulation. KCC2 cells, thallium flux FluoZin-2 fluorescence. B-score of Tl+ flux slope (higher = more flux/activation; lower = inhibition) at 10 µM. AID 1456. 190,000 compounds, 2.2% hits;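 active means thallium flux slope and its plate-corrected score both differing from the plate sample mean at a set confidence after two filtering rounds, in either direction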;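 further: slope of fluorescence scaled to starting intensity during 10 to 20 s after thallium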
NPY-Y1 PAM-ag: potentiates or activates human NPY-Y1 receptor. activation, % at 3.6 µM. 220,000 compounds, 0.37% hits. NPY-Y1 expressing cells, potentiator/agonist activation. P25929; in the data active means activation above about 33%, passing the limit was not always enough;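 further: cells stimulated with NPY at EC10 then isoproterenol at EC100; 0% = low agonist plus stimulus and 100% = saturating agonist plus stimulus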
Target sequence (P25929 whole entry, looked up): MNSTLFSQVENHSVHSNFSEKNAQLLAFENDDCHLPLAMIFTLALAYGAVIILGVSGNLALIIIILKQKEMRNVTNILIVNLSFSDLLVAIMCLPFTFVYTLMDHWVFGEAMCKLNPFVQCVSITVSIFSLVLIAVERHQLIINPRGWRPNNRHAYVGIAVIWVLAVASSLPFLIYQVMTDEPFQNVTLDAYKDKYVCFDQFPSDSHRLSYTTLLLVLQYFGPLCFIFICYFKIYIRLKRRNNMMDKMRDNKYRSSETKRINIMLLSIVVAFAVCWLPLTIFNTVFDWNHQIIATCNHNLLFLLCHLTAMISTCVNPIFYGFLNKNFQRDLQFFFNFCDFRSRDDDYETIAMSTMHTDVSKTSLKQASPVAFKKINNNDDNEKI
NPY2 pot ag: potentiates or activates human NPY-Y2 receptor; P49146; cells expressing NPY-Y2, potentiator/agonist read-out; activation, % at 3.6 µM; AID 1359; 220,000 compounds, 0.45% hits; in the data active means activation above about 27%;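 further: cells stimulated with NPY near EC25 plus isoproterenol at EC100; 0% = vehicle plus submaximal agonist and 100% = vehicle plus saturating agonist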
NPY Y1 blocker: NPY-Y1 (human) receptor antagonism; inhibition, % at 3.6 µM; AID 1040; HEK293-CNG Y1 cells, membrane potential fluorescence; NPY at EC95, then isoproterenol; 200,000 compounds, 1% hits; P25929;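 active means inhibition above the campaign mean inhibition of all tested compounds plus 3 SD, cut at about 20% in these data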;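 further: 0% = DMSO wells given NPY plus isoproterenol and 100% = isoproterenol alone without NPY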
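Test system: HEK293 cells co-expressing NPY Y1 receptor and cyclic-nucleotide gated channel; Also added: NPY (25 nM), isoproterenol (1 µM), Ro 20-1724 (25 µM); Compound dosing: one concentration, 3.6 µM, in 0.4% DMSO; Timing: dye 3 h, compound 60 min room temperature, stimulation 45 min; Technique: Membrane-potential fluorescent dye readout.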
KCC2 secondary: KCC2 (human) modulation, secondary assay; shares compounds with Cl transport mod; HEK293-KCC2, thallium flux, FluoZin2 fluorescence; active compounds read high; normalised thallium flux (F/F0 slope) at 10 µM; 3,700 compounds, 15% hits; AID 1713;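 active means thallium flux slope above the same plate's solvent-only control mean plus 3 SD; inconclusive means the two replicate wells disagree; inactive means no significant difference from solvent-only control wells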
KCC2 bumet counter: bumetanide-insensitive thallium flux in KCC2 cells with ouabain, counter-screen. normalized thallium flux at 10 µM. shares compounds with Cl transport mod. 3,700 compounds, 49% hits. AID 1714. HEK293-KCC2 + bumetanide/ouabain, thallium flux FluoZin2; active compounds read high;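 active means thallium entry rate above the same plate's blocked-transporter control wells by more than 3 SD; inconclusive means the two repeat wells disagree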;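 further: raw slope of fluorescence over initial fluorescence between 10 and 20 s after thallium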
KCC2 sec2: confirmation of human KCC2 transport modulators; normalized thallium flux at 10 µM; shares compounds with Cl transport mod; HEK293-KCC2, thallium flux FluoZin2 fluorescence; actives lie on both sides; F/F0 rise rate, 10–20 s post-thallium; AID 1715; 3,700 compounds, 23% hits;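 active means thallium flux slope more than 3 SD above or below the plate's solvent-only control mean, mostly below; inconclusive means the two repeat wells disagreed; inactive means no significant shift from solvent-only controls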;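 further: raw slope with 0.1% DMSO as baseline and bumetanide as block control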
HEK counter1: counter-screen for KCC2 modulators: effect in parental HEK293 cells; thallium flux FluoZin2, ouabain; baseline-ratio fluorescence slope, 10–20 s after thallium; 3,700 compounds, 46% hits; thallium flux rate (normalised fluorescence) at 10 µM; shares compounds with Cl transport mod;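 active means thallium flux rate significantly above the same plate's solvent-only control wells, beyond their mean plus 3 SD; inconclusive means the two replicate wells gave conflicting results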
KCC2 retest ouab: confirmation of human KCC2 modulators with ouabain | shares compounds with Cl transport mod | HEK293-KCC2, thallium flux FluoZin2 fluorescence; bidirectional: low = inhibitor, high = activator | raw Tl+ flux slope (below DMSO = inhibition, above = activation) at 10 µM | 3,700 compounds, 48% hits | AID 1717;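 active means thallium flux slope beyond 3 SD from same-plate DMSO control mean in most replicates, usually higher, sometimes lower; inconclusive means repeat tests gave conflicting results; inactive means no significant difference from controls in most replicates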;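 further: slope of initial-normalized fluorescence between seconds 10 and 20 after thallium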
HEK293 Tl flux2: acts in parental HEK cells, second KCC2 counter-screen; shares compounds with Cl transport mod; HEK293 parental, thallium flux FluoZin-2 fluorescence slope; thallium flux slope at 10 µM; 3,700 compounds, 33% hits; AID 1718;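 active means thallium flux slope above the same plate's solvent-control mean plus 3 SD in both duplicate wells; inconclusive means duplicate wells that disagreed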;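 further: run without ouabain in cells lacking the KCC2 cotransporter; slope of fluorescence scaled to its starting value between 10 and 20 s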
The depositor's hits bear a star; ? = inconclusive; nt = no result given. The list is not random: actives were taken first. Their share in the collection is about 3.7%.

SMILES	Furin inhibitor	NPY Y2 blocker	Cl transport mod	NPY-Y1 PAM-ag	NPY2 pot ag	NPY Y1 blocker	KCC2 secondary	KCC2 bumet counter	KCC2 sec2	HEK counter1	KCC2 retest ouab	HEK293 Tl flux2
Cc1onc(NC(=O)c2ccc(Cl)cc2Cl)c1Br	-21	nt	0.019	-8	-2	-1	nt	nt	nt	nt	nt	nt
Cc1cc(-c2n[nH]c(=S)n2/N=C/c2cccc(O)c2)n[nH]1	-16	nt	-0.074	-23	-7	nt	nt	nt	nt	nt	nt	nt
CCN(CC)c1ccc(C(=O)OCC(=O)N(C)Cc2ccccc2)cc1	-15	nt	-4.1*	-7	1	6	0.0057	0.0057	0.029	0.0057	0.015*	0.01
Cc1ccc(NC(=S)NNc2ncc(C(F)(F)F)cc2Cl)cc1	-17	1	17*	11	8	-3	?	0.078*	0.031	0.013*	0.042*	0.012*
CN(C)c1nc(Cl)nc(N(C#N)CCOc2ccccc2)n1	-18	nt	-2.9	-10	-5	-5	nt	nt	nt	nt	nt	nt
CCc1cc(-c2n[nH]c(=S)n2-c2cccc(C)c2)cs1	-1	8	43*	4	0	6	0.012*	0.11*	0.029	0.02*	0.047*	0.01
CS(=O)(=O)N(CC(=O)N1CCN(c2ccc(F)cc2)CC1)c1ccc(F)c(Cl)c1	-21	4	-4.4*	-10	-4	-3	?	0.0068	0.028*	0.0075	0.016*	0.011
CCCOc1ccc(NC2=CC(=O)CC(C)(C)C2)cc1	-2	5	nt	-8	-15	8	0.0062	0.0051	0.03	0.0077	0.018	0.011
CC(C)(C)NC(=O)C(=O)NNC(=O)c1cccc(F)c1	-6	nt	21*	-4	-15	3	0.006	0.025*	0.038*	0.024*	0.032*	0.026*
COc1ccc(N(C)S(=O)(=O)c2cccc(C(=O)Nc3nc4ccccc4[nH]3)c2)cc1	-25	nt	0.09	-7	-12	10	nt	nt	nt	nt	nt	nt
NC(=O)N/N=C/c1ccc(-c2cccc(C(F)(F)F)c2)o1	-11	nt	-0.028	3	-8	2	nt	nt	nt	nt	nt	nt
CCOc1nc(-c2ccc(C)cc2)ccc1-c1noc(-c2cccnc2)n1	-11	3	2.9*	-11	8	-8	0.0083	0.0046	0.029	0.0076	0.02	0.01
Cc1ccc(-c2csc(N/N=C/c3ccco3)n2)cc1	-10	-2	-4.2	-4	-4	-3	nt	nt	nt	nt	nt	nt
C/C(CC(=O)Nc1cccnc1)=N\NC(=O)C(=O)Nc1cccc(C)c1	-19	11	-0.099	-14	-10	-2	nt	nt	nt	nt	nt	nt
CCOC(=O)CC(NS(=O)(=O)Cc1ccccc1)c1ccc(C)cc1 (stereo unspecified)	-6	3	-0.78	8	10	6	nt	nt	nt	nt	nt	nt
CCOc1ccc(Br)cc1S(=O)(=O)NCc1ccncc1	-15	nt	0.013	-14	7	4	nt	nt	nt	nt	nt	nt
CCN(CC)C(=S)NC(=O)c1ccc(F)cc1	-14	nt	34*	10	7	2	0.008	0.052*	0.049*	0.033*	0.047*	0.042*
COC(=O)c1sc(NC(=O)CCCn2nc([N+](=O)[O-])cc2C)c(C(=O)OC)c1C	-11	2	1.1	13	1	-5	nt	nt	nt	nt	nt	nt
O=C(O)C/C(=C\c1cccc(NC(=O)c2ccccc2Cl)c1)c1nc2ccccc2s1	1	nt	-4.1*	0	-5	nt	0.0054	0.0051	0.022*	?	0.01*	0.01
CC(=O)C1C(c2ccc(F)cc2)c2c(noc2C)CC1(C)O (stereo unspecified)	-18	nt	-0.12	-2	-33	nt	nt	nt	nt	nt	nt	nt
O=C(NCCCc1ccccc1)c1cc([N+](=O)[O-])ccc1Cl	-13	nt	-7.5*	5	-9	2	?	0.0045	0.02*	?	0.012*	0.0098
Fc1ccccc1Cc1noc(CN2CCC(OCc3cccnc3)CC2)n1	-18	nt	0.28	8	12	3	nt	nt	nt	nt	nt	nt
CCCOc1ccc(C2C(=O)N(C3CCCCC3)CC(=O)N2CCCOCC)cc1OC (stereo unspecified)	-8	1	nt	-11	-14	5	0.015	0.0045	0.027	0.0078	0.015	0.01
CC(C)n1c(O)c(N=NC(=O)C2COc3ccccc3O2)c2ccccc21 (stereo unspecified)	-22	nt	10*	3	-4	3	0.0081	0.028*	0.033	0.03*	0.031*	0.026*
CCN=C1S/C(=C\c2ccc(Sc3ccc(Cl)cc3)o2)C(=O)N1CC	-12	2	-0.083	0	-11	9	nt	nt	nt	nt	nt	nt
SMILES	Furin inhibitor	NPY Y2 blocker	Cl transport mod	NPY-Y1 PAM-ag	NPY2 pot ag	NPY Y1 blocker	KCC2 secondary	KCC2 bumet counter	KCC2 sec2	HEK counter1	KCC2 retest ouab	HEK293 Tl flux2
Cc1ccccc1C(=O)NC(=S)Nc1ccccc1N1CCCC1	-16	nt	11*	-14	-15	4	0.0068	0.025*	0.031	0.026*	0.03*	0.015*
Fc1ccc(/C=N/NC(=S)Nc2ccc(Cl)cc2Cl)cc1	-19	nt	7.6*	-8	-32	nt	0.0099	0.018*	0.03	0.012*	0.029*	?
COc1ccc(-c2nc(-c3ccccc3)c(-c3cccs3)[nH]2)cc1OC	-42	-4	-5.4*	10	16	1	0.0094	0.0073	0.032	0.0043	0.018	0.011
CC(C)(C)N(Cc1ccccc1)C(=O)CSc1nnc(CNc2ccc(F)cc2)o1	-22	-2	-5.3*	28	-5	-7	0.0062	0.006	0.029	0.0072	0.013*	0.012
O=C1NCC(O)=C1C=NCCO	-25	2	nt	13	15	0	0.0062	0.0051	0.031	0.0078	0.018	0.012
Cn1cnnc1SCc1ccccc1[N+](=O)[O-]	-20	nt	0.15	22	8	nt	nt	nt	nt	nt	nt	nt
CC(/C=C/c1ccco1)=N\NC(=O)c1cc(C)[nH]n1	-13	1	nt	1	1	2	nt	nt	nt	nt	nt	nt
O=C(NCc1ccco1)C(c1ccco1)N(Cc1cccs1)C(=O)Cn1nnc2ccccc21 (stereo unspecified)	-7	3	0.77	-16	4	1	nt	nt	nt	nt	nt	nt
O=C1c2ccccc2C(=O)c2c1ccc(C(=O)N1CCCCC1)c2NCCO	-13	-2	-1.5	21	2	2	nt	nt	nt	nt	nt	nt
